Source: ChEMBL document CHEMBL3272272, “Photoaffinity labeling of the angiotensin II receptor. 1. Synthesis and biological activities of the labeling peptides” (J Med Chem, 1978)
Non-standard residues stand in square brackets, D forms with d. Residues, ends and D or L forms follow the SMILES beside them. Phe(4-NO2) = N[C@@H](Cc1ccc([N+](=O)[O-])cc1)C(=O)O; Phe(3,5-I2,4-NH2) = Nc1c(I)cc(C[C@H](N)C(=O)O)cc1I; Phe(4-N3) = [N-]=[N+]=Nc1ccc(C[C@H](N)C(=O)O)cc1; Phe(4-N2+) = N#[N+]c1ccc(C[C@H](N)C(=O)O)cc1; Phe(4-NH2) = Nc1ccc(C[C@H](N)C(=O)O)cc1; Sar = CNCC(=O)O

Legend:
Oryctolagus cuniculus [1] = organism: Oryctolagus cuniculus; assay: Relative binding affinity at rabbit angiotensin […] receptor in aorta strips under exclusion of long wavelength UV light relative to control; format: tissue-based
Oryctolagus cuniculus [2] = organism: Oryctolagus cuniculus; assay: Agonist activity at rabbit angiotensin […] receptor in aorta strips assessed as peptide concentration required to produce 50% maximal response under exclusion of long wavelength UV light
Method in brief: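 Rabbit aorta contractile bioassay. […]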

Oryctolagus cuniculus [3] = organism: Oryctolagus cuniculus; assay: Intrinsic activity at rabbit angiotensin […] receptor in aorta strips under exclusion of long wavelength UV light; format: tissue-based
Method in brief: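 Intrinsic activity (αE) was determined with the rabbit aorta bioassay.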

[4] = Antagonist activity at rabbit angiotensin […] receptor in aorta strips under exclusion of long wavelength UV light; format: tissue-based; conditions: Oryctolagus cuniculus, read-out: pA2 (converted)

pD2 (Oryctolagus cuniculus [2]) | Compound | RBA (Oryctolagus cuniculus [1]) [%] | Intrinsic activity (Oryctolagus cuniculus [3]) | Kb [4] [nM]
9.07 | CNCC(=O)N[C@@H](CCCNC(=N)N)C(=O)N[C@H](C(=O)N[C@@H](Cc1ccc(O)cc1)C(=O)N[C@H](C(=O)N[C@@H](Cc1cnc[nH]1)C(=O)N1CCC[C@H]1C(=O)N[C@@H](Cc1ccc([N+](=O)[O-])cc1)C(=O)O)C(C)C)C(C)C | 69 | 0.46 | 0.372
8.8 | CNCC(=O)N[C@@H](CCCNC(=N)N)C(=O)N[C@H](C(=O)N[C@@H](Cc1ccc(O)cc1)C(=O)N[C@H](C(=O)N[C@@H](Cc1cnc[nH]1)C(=O)N1CCC[C@H]1C(=O)N[C@@H](Cc1ccc(N)cc1)C(=O)O)C(C)C)C(C)C | 37 | 1 | –
9.23 | CNCC(=O)N[C@@H](CCCNC(=N)N)C(=O)N[C@H](C(=O)N[C@@H](Cc1ccc(O)cc1)C(=O)N[C@H](C(=O)N[C@@H](Cc1cnc[nH]1)C(=O)N1CCC[C@H]1C(=O)N[C@@H](Cc1ccccc1)C(=O)O)C(C)C)C(C)C (H-[Sar]RVYVHPF-OH) | – | 1 | –
7.68 | CNCC(=O)N[C@@H](CCCNC(=N)N)C(=O)N[C@H](C(=O)N[C@@H](Cc1cc(I)c(N)c(I)c1)C(=O)N[C@H](C(=O)N[C@@H](Cc1cnc[nH]1)C(=O)N1CCC[C@H]1C(=O)N[C@@H](Cc1ccccc1)C(=O)O)C(C)C)C(C)C (H-[Sar]RV[Phe(3,5-I2,4-NH2)]VHPF-OH) | 2.7 | 1 | –
8.72 | CNCC(=O)N[C@@H](CCCNC(=N)N)C(=O)N[C@H](C(=O)N[C@@H](Cc1ccc(O)cc1)C(=O)N[C@H](C(=O)N[C@@H](Cc1cnc[nH]1)C(=O)N1CCC[C@H]1C(=O)N[C@@H](Cc1ccc(N=[N+]=[N-])cc1)C(=O)O)C(C)C)C(C)C | 31 | 1 | –
7.36 | CNCC(=O)N[C@@H](CCCNC(=N)N)C(=O)N[C@H](C(=O)N[C@@H](Cc1ccc([N+]#N)cc1)C(=O)N[C@H](C(=O)N[C@@H](Cc1cnc[nH]1)C(=O)N1CCC[C@H]1C(=O)N[C@@H](Cc1ccc([N+]#N)cc1)C(=O)O)C(C)C)C(C)C (H-[Sar]RV[Phe(4-N2+)]VHP[Phe(4-N2+)]-OH) | 1.3 | 1 | –

Continued, compound first:

Compound | pD2 (Oryctolagus cuniculus [2]) | RBA (Oryctolagus cuniculus [1]) [%] | Intrinsic activity (Oryctolagus cuniculus [3]) | Kb [4] [nM]
CNCC(=O)N[C@@H](CCCNC(=N)N)C(=O)N[C@H](C(=O)N[C@@H](Cc1ccc(N=[N+]=[N-])cc1)C(=O)N[C@H](C(=O)N[C@@H](Cc1cnc[nH]1)C(=O)N1CCC[C@H]1C(=O)N[C@@H](Cc1ccc(N=[N+]=[N-])cc1)C(=O)O)C(C)C)C(C)C (H-[Sar]RV[Phe(4-N3)]VHP[Phe(4-N3)]-OH) | 6.12 | 0.07 | 0.8 | –
CNCC(=O)N[C@@H](CCCNC(=N)N)C(=O)N[C@H](C(=O)N[C@@H](Cc1ccc([N+](=O)[O-])cc1)C(=O)N[C@H](C(=O)N[C@@H](Cc1cnc[nH]1)C(=O)N1CCC[C@H]1C(=O)N[C@@H](Cc1ccc([N+](=O)[O-])cc1)C(=O)O)C(C)C)C(C)C (H-[Sar]RV[Phe(4-NO2)]VHP[Phe(4-NO2)]-OH) | 6.02 | 0.06 | 0.5 | 759
CNCC(=O)N[C@@H](CCCNC(=N)N)C(=O)N[C@H](C(=O)N[C@@H](Cc1ccc(N=[N+]=[N-])cc1)C(=O)N[C@H](C(=O)N[C@@H](Cc1cnc[nH]1)C(=O)N1CCC[C@H]1C(=O)N[C@@H](Cc1ccccc1)C(=O)O)C(C)C)C(C)C (H-[Sar]RV[Phe(4-N3)]VHPF-OH) | 6.65 | 0.26 | 0.75 | –
CNCC(=O)N[C@@H](CCCNC(=N)N)C(=O)N[C@H](C(=O)N[C@@H](Cc1ccc(N)cc1)C(=O)N[C@H](C(=O)N[C@@H](Cc1cnc[nH]1)C(=O)N1CCC[C@H]1C(=O)N[C@@H](Cc1ccc(N)cc1)C(=O)O)C(C)C)C(C)C (H-[Sar]RV[Phe(4-NH2)]VHP[Phe(4-NH2)]-OH) | 8.17 | 8.7 | 1 | –
CNCC(=O)N[C@@H](CCCNC(=N)N)C(=O)N[C@H](C(=O)N[C@@H](Cc1ccc(O)cc1)C(=O)N[C@H](C(=O)N[C@@H](Cc1cnc[nH]1)C(=O)N1CCC[C@H]1C(=O)N[C@@H](Cc1ccc([N+]#N)cc1)C(=O)O)C(C)C)C(C)C | 8.33 | 13 | 1 | –
CNCC(=O)N[C@@H](CCCNC(=N)N)C(=O)N[C@H](C(=O)N[C@@H](Cc1ccc(O)cc1)C(=O)N[C@H](C(=O)N[C@@H](Cc1cnc[nH]1)C(=O)N1CCC[C@H]1C(=O)N[C@@H](Cc1cc(I)c(N)c(I)c1)C(=O)O)C(C)C)C(C)C | – | 118 | 0 | 0.501
CNCC(=O)N[C@@H](CCCNC(=N)N)C(=O)N[C@H](C(=O)N[C@@H](Cc1ccc(N)cc1)C(=O)N[C@H](C(=O)N[C@@H](Cc1cnc[nH]1)C(=O)N1CCC[C@H]1C(=O)N[C@@H](Cc1ccccc1)C(=O)O)C(C)C)C(C)C (H-[Sar]RV[Phe(4-NH2)]VHPF-OH) | 8.41 | 15 | 1 | –
CNCC(=O)N[C@@H](CCCNC(=N)N)C(=O)N[C@H](C(=O)N[C@@H](Cc1ccc([N+]#N)cc1)C(=O)N[C@H](C(=O)N[C@@H](Cc1cnc[nH]1)C(=O)N1CCC[C@H]1C(=O)N[C@@H](Cc1ccccc1)C(=O)O)C(C)C)C(C)C (H-[Sar]RV[Phe(4-N2+)]VHPF-OH) | 7.05 | 0.66 | 1 | –
CNCC(=O)N[C@@H](CCCNC(=N)N)C(=O)N[C@H](C(=O)N[C@@H](Cc1ccc([N+](=O)[O-])cc1)C(=O)N[C@H](C(=O)N[C@@H](Cc1cnc[nH]1)C(=O)N1CCC[C@H]1C(=O)N[C@@H](Cc1ccccc1)C(=O)O)C(C)C)C(C)C (H-[Sar]RV[Phe(4-NO2)]VHPF-OH) | – | 0 | 0 | –
